The text below walks through data of ChEMBL document CHEMBL1134527, “Discovery of novel mesangial cell proliferation inhibitors using a three-dimensional database searching method” (2001).

Usually inhibition stands for the relative decrease from the control value, in per cent.

What all share (type): functional
The nature of experiment [1]: Compound was tested for the in vitro MC proliferation Inhibitory activity at a dose of 0.1 uM against normal human mesangial cells. In a few lines:
(§1)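 Normal human glomerular mesangial cells grown in MCDB131 with 5% FBS, amphotericin B and gentamycin. Plated at 2 × 10⁴ cells/well for 3 days, then serum-free 4 days. Exposed to compound in DMEM + 2% FBS for 18 h with 1 μCi/mL [³H]thymidine. TCA-insoluble counts read; four wells per concentration. Inhibition % = (control − sample)/(control − DMEM blank).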

A short description of experiment [2]: Compound was tested for the in vitro MC proliferation Inhibitory activity at a dose of 1 uM against normal human mesangial cells. In a few lines: as §1
Experiment [3] deals with RPTEC. As to the kind of experiment: Compound was evaluated for the renal proximal tubular epithelial cell (RPTEC) proliferation assay using RPTEC's at a dose of 10 uM. The conditions noted are these: Homo sapiens. In a few lines:
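Human renal proximal tubular epithelial cells, run by the same [³H]thymidine method as the mesangial assay. Compound added in DMEM + 2% FBS for 18 h after serum-free pre-incubation. DNA synthesis taken as TCA-insoluble counts, four wells per concentration. Inhibition % = (control − sample)/(control − blank), where blank is DMEM alone.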

The nature of experiment [4]: Compound was tested for the in vitro MC proliferation Inhibitory activity at a dose of 10 uM against normal human mesangial cells. In a few lines: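 Normal human glomerular mesangial cells kept in MCDB131 with amphotericin B, gentamycin and 5% FBS. Seeded 2 × 10⁴ cells/well, grown 3 days, serum-starved 4 days. Then given compound in DMEM + 2% FBS for 18 h with 1 μCi/mL [³H]thymidine. TCA-insoluble counts read by scintillation, four wells per concentration. Inhibition % = (control − sample)/(control − blank), where blank is DMEM alone.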

Experiment [5] relates to RPTEC. As to the kind of experiment: Compound was evaluated for the renal proximal tubular epithelial cell (RPTEC) proliferation assay using RPTEC''s at a dose of 0.1 uM. The following applies: Homo sapiens. In a few lines:
(§2)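 Human renal proximal tubular epithelial cells handled as in the mesangial assay: plated 2 × 10⁴ cells/well for 3 days, serum-starved 4 days. Then 18 h in DMEM + 2% FBS with compound and 1 μCi/mL [³H]thymidine. TCA-precipitable counts measured; four wells per concentration. % inhibition = (control − sample)/(control − blank).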

Experiment [6] concerns RPTEC. In words: Compound was evaluated for the renal proximal tubular epithelial cell ( RPTEC) proliferation assay using RPTEC''s at a dose of 1 uM. The following applies: Homo sapiens. In a few lines:
as §2

For the compound `Cc1c(Cc2c(Cl)cccc2Cl)c(=O)oc2cc(OCC(=O)OCC(=O)c3ccccc3)ccc12`, the values for the inhibition at 0.1 µM (in experiment [1]; in the experiment on RPTEC [5]) were 49% and 35%, respectively. In addition, the inhibition at 1 µM is 60% in experiment [2] and 24% in the experiment on RPTEC [6]. Moreover, the inhibition at 10 µM was found to be 31% with RPTEC [3] and 66% in experiment [4].
With `CCOP(=O)(Cc1ccc(C(=O)Nc2nc3c(OC)cc(OC)cc3s2)cc1)OCC`, the inhibition at 0.1 µM in experiment [1] came to 59%; in the experiment on RPTEC [5], 33%. Further, the values for the inhibition at 1 µM (in experiment [2]; in the experiment on RPTEC [6]) were 59% and 39%, respectively. Moreover, the inhibition at 10 µM with RPTEC [3] was 103%; in experiment [4], 108%.
Turning to `CCOC(=O)c1cc(NC(=O)NC(=O)c2c(Cl)cccc2Cl)ccc1Oc1cncc(Cl)c1`, the inhibition at 0.1 µM was 90% in experiment [1] and -1% with RPTEC [5]. Moreover, the results for the inhibition at 1 µM (in experiment [2]; with RPTEC [6]) were 105% and 32%, respectively. Moreover, the inhibition at 10 µM in the experiment with RPTEC [3] came to 96%; in experiment [4] it was 112%.
As for `CO/C(O)=C(/C=N/c1ccc(Oc2ccccc2OC(C)C)nc1)NC(=O)c1ccccc1`, the inhibition at 0.1 µM amounted to 68% in experiment [1] and 2% with RPTEC [5]. In addition, the values for the inhibition at 1 µM (in experiment [2]; with RPTEC [6]) were 73% and 12%, respectively. In addition, the inhibition at 10 µM with RPTEC [3] was found to be 8%; in experiment [4] it was 82%.
Regarding `Cc1c(Cc2c(Cl)cccc2Cl)c(=O)oc2cc(OCC(=O)OCC(=O)c3ccc(Cl)cc3)ccc12`, the inhibition at 0.1 µM in experiment [1] is 72%; in the experiment with RPTEC [5], 16%. The inhibition at 1 µM in experiment [2] worked out at 74%; in the experiment with RPTEC [6], 6%. The inhibition at 10 µM in the experiment with RPTEC [3] was determined as 21%; in experiment [4], 80%.
`CCOP(=O)(Cc1ccc(C(=O)Nc2cc(-c3ccc(Cl)cc3)no2)cc1)OCC`: the values for the inhibition at 0.1 µM (in experiment [1]; with RPTEC [5]) were 69% and 30%, respectively. In addition, the inhibition at 1 µM in experiment [2] was 91%; in the experiment on RPTEC [6], 88%. Besides, the inhibition at 10 µM in the experiment on RPTEC [3] stood at 99%; in experiment [4], 94%.
Turning to `CCOP(=O)(Cc1ccc(C(=O)Nc2ccccn2)cc1)OCC`, the values for the inhibition at 0.1 µM (in experiment [1]; with RPTEC [5]) were 62% and 23%, respectively. Further, the figures for the inhibition at 1 µM (in experiment [2]; in the experiment with RPTEC [6]) were 65% and 32%, respectively. Further, the inhibition at 10 µM was 60% in the experiment on RPTEC [3] and 68% in experiment [4].
Regarding `CCOP(=O)(Cc1ccc(C(=O)Nc2nc(-c3ccccc3)ns2)cc1)OCC`, the results for the inhibition at 0.1 µM (in experiment [1]; in the experiment with RPTEC [5]) were 62% and 33%, respectively. The inhibition at 1 µM stood at 85% in experiment [2] and 61% in the experiment with RPTEC [6]. Besides, the figures for the inhibition at 10 µM (in the experiment on RPTEC [3]; in experiment [4]) were 96% and 108%, respectively.
As to `CCOP(=O)(Cc1ccc(C(=O)Nc2ccc(Br)cc2C#N)cc1)OCC` [IBROLIPIM], the inhibition at 10 µM turned out to be 77% in the experiment on RPTEC [3] and 56% in experiment [4].
